Screening data: PubChem, several laboratories
A selection: hits, their analogues and other compounds. The true share with any hit is near 4.3%.
TAAR1 antag = human TAAR1 antagonists, primary screen, Fluo-8 calcium fluorescence, CHO RD-HGA16 cells; Trace amine-associated receptor 1 (Homo sapiens), Q96RJ0; antagonist; inhibition, % at 3 µM; 360,000 compounds, 1.5% hits; AID 624466, 2012;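 active = inhibition above a per-plate cutoff, the mean inhibition of test compounds on that plate plus 3 SD, cut at about 49% in these data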
Target sequence (Q96RJ0 whole entry, looked up): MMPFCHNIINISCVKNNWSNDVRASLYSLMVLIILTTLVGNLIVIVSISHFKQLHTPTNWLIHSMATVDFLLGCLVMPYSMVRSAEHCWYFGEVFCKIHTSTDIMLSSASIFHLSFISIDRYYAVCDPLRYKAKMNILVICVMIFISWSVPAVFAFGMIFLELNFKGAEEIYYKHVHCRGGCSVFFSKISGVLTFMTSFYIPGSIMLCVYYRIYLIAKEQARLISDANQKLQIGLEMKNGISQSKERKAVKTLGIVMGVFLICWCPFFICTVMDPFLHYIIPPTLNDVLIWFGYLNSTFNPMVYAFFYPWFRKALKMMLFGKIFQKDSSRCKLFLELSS
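System: RD-HGA16 CHO cells with stable hTAAR1 and Gα16 | Probe or stimulus: EC80 β-phenethylamine stimulus | Dosing: 3 µM, single point | Times: Dye loading 75 min at 37 °C, then 30 min room temperature | Measured by: Fluo-8 calcium-sensitive fluorescence | Read-out basis: % inhibition of agonist calcium response | Replicates: n of 1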
Beta2AR agonist = beta2AR agonists driving receptor internalization, primary screen, cell-based, FAP fluorogen, flow cytometry | Am2.2-beta2AR cells | response, % (test concentration not listed) | Beta-2 adrenergic receptor (Homo sapiens), P07550 | 340,000 compounds, 0.43% hits;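 active = response above a set limit, near 3 SD of response in nonfluorescent compounds, cut at about 42% in these data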
TAAR1 ag = human TAAR1 agonists, primary screen, Fluo-8 calcium fluorescence, CHO RD-HGA16 cells. Trace amine-associated receptor 1 (Homo sapiens), Q96RJ0. vehicle wells 0%, saturating PEA agonist 100%. activation, % at 3 µM. 360,000 compounds, 0.99% hits. AID 624467, 2012;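 active = activation above the mean activation of all test compounds in the run plus 3 SD, cut at about 38% in these data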
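Assay system: CHO-derived RD-HGA16 cells with stable Gα16 and human TAAR1; timing: 17-24 h seeding, 75 min 37 °C dye, 30 min RT; read-out: % activation from peak over basal fluorescence ratio, DMSO-to-PEA scaled; measured by: kinetic Fluo-8 calcium fluorescence; benchmarks: low control DMSO, high control PEA (EC100); doses: 3 µM single concentration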
MC4R antag cAMP = MC4R antagonists of cAMP signaling, primary screen, cell-based, TR-FRET, antagonist arm of biased-ligand search; Melanocortin receptor 4 (Homo sapiens), P32245; AID 540295, 2011; MC4R-expressing cells, MTII-stimulated cAMP, LANCE TR-FRET; 360,000 compounds, 0.48% hits; inhibition, % at 6.5 µM;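 active = inhibition above its plate's cutoff, the mean of tested wells on that plate plus 3 SD, cut at about 29% in these data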
Target sequence (P32245 whole entry, looked up): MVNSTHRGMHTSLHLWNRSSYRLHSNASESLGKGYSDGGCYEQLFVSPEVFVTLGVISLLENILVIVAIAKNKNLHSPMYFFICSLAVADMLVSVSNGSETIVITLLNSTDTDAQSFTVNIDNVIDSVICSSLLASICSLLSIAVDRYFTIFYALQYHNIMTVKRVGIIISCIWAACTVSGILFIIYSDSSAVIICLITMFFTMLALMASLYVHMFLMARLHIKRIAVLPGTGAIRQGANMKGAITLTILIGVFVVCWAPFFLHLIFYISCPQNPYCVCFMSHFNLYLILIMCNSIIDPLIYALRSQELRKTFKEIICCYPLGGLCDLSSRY
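Material – human MC4R-expressing U2OS cells · Repeats – no replicates · Detection – TR-FRET with Eu-cAMP and labeled anti-cAMP, 671 nm · Times – compound 30 min, challenge 1 h, detection 1 h · Compound – single nominal compound dose of 6.5 µM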
m5-HT2A agonist = mouse Htr2a agonists via beta-arrestin recruitment, primary screen, cell-based, luminescence; 5-hydroxytryptamine receptor 2A (Mus musculus), P35363; activation, % at 7.6 µM; CHO-K1 mHTR2A beta-arrestin complementation; percent of 30 µM serotonin response; 360,000 compounds, 0.66% hits;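 active = activation above a run cutoff, the mean activation of all tested compounds plus 3 SD, cut at about 14% in these data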
MC4R ag barr = MC4R agonists recruiting beta-arrestin, primary screen, cell-based, luminescence, agonist arm of biased-ligand search; 360,000 compounds, 0.98% hits; AID 540308, 2011; U2OS MC4R beta-arrestin complementation; percent of melanotan II response, DMSO zero; activation, % at 8.9 µM;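 active = activation above a per-plate cutoff, the mean activation of sample wells on that plate plus 3 SD, cut at about 8% in these data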
MOR ag counter = OPRM1 agonists via beta-arrestin recruitment, confirmation, counter-screen for mouse HTR2A agonist project, cell-based, luminescence, single concentration | shares compounds with m5-HT2A agonist | activation, % at 9.3 µM | U2OS OPRM1 beta-arrestin PathHunter; DMSO 0%, DAMGO 9.3 µM 100% | 2,300 compounds, 5.3% hits | AID 624380, 2012;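 active = mean activation above the mean of DMSO-only wells plus 3 SD, cut at about 0.5% in these data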
HTR2A ag conf = mouse HTR2A agonists, beta-arrestin recruitment, confirmation, cell-based, luminescence, CHO-K1 PathHunter, triplicate | DMSO 0%, 30 µM serotonin 100% | activation, % at 7.6 µM | 2,300 compounds, 19% hits | shares compounds with m5-HT2A agonist | AID 624381, 2012;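 active = mean activation across triplicates above the hit threshold derived in the original primary screen, cut at about 15% in these data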
Large screens that a line does not name were inactive (follow-up assays come after a bar, where shown).

COc1ccc(OCC(=O)NC(=S)NNC(=O)COc2ccc(Br)cc2Cl)cc1	m5-HT2A agonist 16.2 | MOR ag counter inactive | HTR2A ag conf inactive
COc1ccc(-n2c(SCC(=O)NCC3CCCO3)nc3c(c2=O)SCC3)cc1 (centres undefined)	m5-HT2A agonist 15.4 | MOR ag counter inactive | HTR2A ag conf inactive
CCOCCCn1c(=N)c(C(N)=S)cc2c(=O)n3cccc(C)c3nc21	none
CCCn1c(N)c(Sc2ccc(Cl)cc2)c(=O)n(CCC)c1=O	m5-HT2A agonist 22.5 | MOR ag counter inactive | HTR2A ag conf inactive
CC(CN1C(C)CCCC1C)OC(=O)c1cccc(Br)c1 (centres undefined)	none
C=CCN(CC=C)CCOc1cccc2ccccc12	m5-HT2A agonist 14.4 | MOR ag counter inactive | HTR2A ag conf 22.9
Nc1ccc2ccc(O)cc2c1	none
Cc1cc(OCC(=O)OCC(=O)NCc2ccco2)ccc1Cl	m5-HT2A agonist 14.5 | MOR ag counter inactive | HTR2A ag conf inactive
Cn1c(-c2ccc3c(c2)OCO3)cnc1NCc1ccccc1	none
COc1cccc(C(=O)NCC(=O)OCC(=O)Nc2cc(OC)c([N+](=O)[O-])cc2C)c1	m5-HT2A agonist 17.0 | MOR ag counter inactive | HTR2A ag conf inactive
CN(C)S(=O)(=O)c1ccc(NC(=O)Cn2nc(-c3ccc4c(c3)OCCO4)ccc2=O)cc1	m5-HT2A agonist 15 | MOR ag counter inactive | HTR2A ag conf inactive
O=C(NCc1ccc(F)cc1)C(c1ccc(F)cc1)N(C(=O)c1csnn1)C1CC1 (centres undefined)	none
Cc1oc(-c2cccc(Cl)c2)nc1CS(=O)(=O)CC(=O)NCCCN1CCOCC1	m5-HT2A agonist 25 | MOR ag counter inactive | HTR2A ag conf inactive
COc1ccc(C2Nc3ccccc3NC3=C2C(=O)CC(C)(C)C3)cc1OC (centres undefined)	m5-HT2A agonist 17 | MOR ag counter 0.7 | HTR2A ag conf inactive
COc1ccc(C(=O)N2CCOC2CNC(=O)C(=O)NCc2ccc(F)cc2)cc1 (centres undefined)	none
CN1C(C(=O)NCc2cccc(C(F)(F)F)c2)CC2Cn3c(nc4cc(Cl)c(Cl)cc43)C21 (centres undefined)	m5-HT2A agonist 20 | MOR ag counter inactive | HTR2A ag conf inactive
COc1cc2cc(C(=O)N3CCc4ccccc4C3)[nH]c2cc1OC	none
O=C(Nc1ccccc1)Nc1nnc(-c2cccs2)s1	m5-HT2A agonist 21.3 | MOR ag counter inactive | HTR2A ag conf inactive
Cc1cc2oc3ccc(NCCCN4CCOCC4)cc3c(=O)c2cc1C	none
CCCCC(=O)NNC(=O)CC(=O)Nc1ccccc1C(=O)O	none
Cc1cc(C)n(CCNC(=O)c2ccc3c(c2)OCO3)n1	none
O=C1C(Cl)=C(NCCCN2CCOCC2)C(=O)N1CCc1ccccc1	none
O=c1c2ccccc2sc2ccccc12	none
Cc1ccncc1CNC(=O)c1ccccc1	m5-HT2A agonist 16.0 | MOR ag counter inactive | HTR2A ag conf inactive
CC/C(=N\NC(=O)C1CCCC1)c1ccc(Br)cc1	m5-HT2A agonist 18.4 | MOR ag counter inactive | HTR2A ag conf inactive
C/C(=C\c1ccccc1)CN1CCN(C)CC1	none
C[C@H](CO)N1C[C@H](C)[C@H](CN(C)Cc2cccc(O)c2)OCc2ccccc2-c2c(n(C)c3ccccc23)C1=O	m5-HT2A agonist 23.2 (no result: Beta2AR agonist) | MOR ag counter inactive | HTR2A ag conf 32.3
Cc1ccc(/C=N/c2sc3c(c2C#N)CCCCC3)o1	m5-HT2A agonist 16 | MOR ag counter inactive | HTR2A ag conf 16
COc1ccc(NC(=O)c2ccc(NC(=O)c3nc4nc(C)cc(C)n4n3)cc2)cc1	m5-HT2A agonist 15.3 | MOR ag counter inactive | HTR2A ag conf inactive
CC1=C(C(=O)N2CCCCCC2)CC(CC(=O)NC2CCCC2)C(=O)N1Cc1ccc(C(C)(C)C)cc1 (centres undefined)	m5-HT2A agonist 14.7 (no result: Beta2AR agonist, MC4R antag cAMP, MC4R ag barr) | MOR ag counter inactive | HTR2A ag conf inactive
Cn1c(=O)c2cc(NC(=O)NCc3ccc(Cl)cc3Cl)ccc2n1Cc1ccccc1	none (no result: Beta2AR agonist)
Cc1cc(C)n2nc(SCC(=O)Nc3ccccc3)nc2n1	none
OC(COCc1ccccc1)Cn1cnc2ccccc21 (centres undefined)	none
CC(C)[C@H](NS(=O)(=O)c1ccc(Cl)cc1)C(=O)OCC(=O)c1c(N)n(C)c(=O)n(C)c1=O	none
COc1ccccc1/C=C1\SC(=S)N(CCC(=O)Nc2nnc(C)s2)C1=O	none
O=C(Oc1ccc(=O)[nH]n1)c1ccccc1	none (no result: Beta2AR agonist)
CSc1ccccc1NC(=O)CN1CCN(c2ccccn2)CC1	none
CC(=O)Nc1c([N+](=O)[O-])cc2c3c(cccc13)CC2	none (no result: Beta2AR agonist, MC4R antag cAMP, MC4R ag barr)
CC(C)c1ccc(NC(=O)Nc2nc(C(C)N)cs2)cc1 (centres undefined)	none (no result: Beta2AR agonist)
O=C(NCc1ccon1)C1CCC(=O)N(CCc2cccc(F)c2)C1 (centres undefined)	none
Cc1cccc(N2C(=O)CS/C2=N\NC(=O)c2ccc(Br)cc2)c1C	m5-HT2A agonist 15.3 | MOR ag counter inactive | HTR2A ag conf inactive
